From ChEMBL document CHEMBL3351280, “Exploration and pharmacokinetic profiling of phenylalanine based carbamates as novel substance p 1-7 analogues” (ACS Med Chem Lett, 2014)
Peptide text beside a SMILES is read from it.

Columns and labels:
[1] = Intrinsic clearance in human liver microsomes at 25 uM; format: ADME; settings: read-out: CLH
[2] = Half life in rat plasma at 25 uM; format: ADME, cell-free
[3] = Half life in human plasma at 25 uM; format: ADME, cell-free
[4] = target: T1, Solute carrier family 15 member 1 (Homo sapiens, UniProt P46059); assay: Drug uptake in CHO-PepT1 cells expressing PepT1 (unknown origin) assessed as transporter mediated uptake at 25 uM; format: ADME, cell-based, Cricetulus griseus; settings: chinese hamster, cho-pept1, 25 µM
T1 sequence (P46059 whole entry): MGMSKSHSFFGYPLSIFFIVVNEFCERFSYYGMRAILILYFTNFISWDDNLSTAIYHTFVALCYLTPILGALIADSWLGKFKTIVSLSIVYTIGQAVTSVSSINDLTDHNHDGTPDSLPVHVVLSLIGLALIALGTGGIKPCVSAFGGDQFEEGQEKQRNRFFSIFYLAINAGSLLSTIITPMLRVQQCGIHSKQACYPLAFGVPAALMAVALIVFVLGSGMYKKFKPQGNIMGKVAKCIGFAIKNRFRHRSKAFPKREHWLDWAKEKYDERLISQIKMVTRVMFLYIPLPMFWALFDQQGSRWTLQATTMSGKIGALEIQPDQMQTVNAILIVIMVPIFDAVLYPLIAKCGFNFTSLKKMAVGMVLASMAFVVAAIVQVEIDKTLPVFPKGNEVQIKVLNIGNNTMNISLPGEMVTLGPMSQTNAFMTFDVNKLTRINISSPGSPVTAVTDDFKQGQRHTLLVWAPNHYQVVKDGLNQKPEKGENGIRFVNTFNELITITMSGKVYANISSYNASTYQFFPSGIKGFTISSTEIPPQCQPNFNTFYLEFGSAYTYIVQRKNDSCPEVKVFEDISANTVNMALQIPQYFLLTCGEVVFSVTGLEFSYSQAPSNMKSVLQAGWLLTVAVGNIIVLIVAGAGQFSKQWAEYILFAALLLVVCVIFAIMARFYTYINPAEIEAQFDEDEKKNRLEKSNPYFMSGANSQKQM

[5] = Drug uptake in CHOK1 cells at 25 uM; format: ADME, cell-based, Cricetulus griseus; settings: chinese hamster, cho-k1, 25 µM
in vitro [6] = settings: human, Caco-2
in vitro [7] = settings: human, Caco-2; remark: listed apart in the source
in vitro [8] = settings: human, Caco-2; remark: listed apart in the source
PepT1 = assay: in vitro; settings: chinese hamster, CHO-PepT1 cells and CHO-K1 cells
[9] = Fraction unbound in human plasma at 10 uM; format: ADME, cell-free
How it was run: (§1)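 Human plasma protein binding was measured by equilibrium dialysis. The read-outs were fraction unbound and mass recovery.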

Plasma [10] = assay: Drug recovery in human plasma at 10 uM; format: ADME, cell-free; how it was run: as §1
[11] = Fraction unbound in rat plasma at 10 uM; format: ADME, cell-free
Plasma [12] = assay: Drug recovery in rat plasma at 10 uM; format: ADME, cell-free
[13] = Fraction unbound in rat brain at 10 uM; format: ADME, tissue-based
Brain = assay: Unbound brain volume of distribution in rat at 10 uM; format: ADME, tissue-based; settings: in vivo
[14] = Drug recovery in rat brain at 10 uM; format: ADME, tissue-based; settings: read-out: Drug recovery
[15] = Apparent permeability from apical to basolateral side in human Caco2 cells; format: ADME, cell-based; settings: Caco-2
How it was run: (§2)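 Caco-2 monolayers; apparent permeability coefficients (Papp) calculated from transport rates in the apical-to-basolateral and basolateral-to-apical directions. Efflux ratio is Papp(b–a)/Papp(a–b). Values are given as mean ± SD.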

[16] = Efflux ratio of apparent permeability from basolateral to apical side to apical to basolateral side of human Caco2 cells; format: ADME, cell-based; settings: Caco-2; how it was run: as §2
[17] = Intrinsic clearance in rat microsomes; format: ADME, Microsome
[18] = Intrinsic clearance in human microsomes; format: ADME, Microsome
Hepatocyte = assay: Intrinsic clearance in rat hepatocytes; format: ADME, cell-based
Cytochrome P450 2D6 = Cytochrome P450 2D6 (Homo sapiens, UniProt P10635); assay: Inhibition of CYP2D6 (unknown origin); format: ADME
Chain of Cytochrome P450 2D6 (P10635 whole entry): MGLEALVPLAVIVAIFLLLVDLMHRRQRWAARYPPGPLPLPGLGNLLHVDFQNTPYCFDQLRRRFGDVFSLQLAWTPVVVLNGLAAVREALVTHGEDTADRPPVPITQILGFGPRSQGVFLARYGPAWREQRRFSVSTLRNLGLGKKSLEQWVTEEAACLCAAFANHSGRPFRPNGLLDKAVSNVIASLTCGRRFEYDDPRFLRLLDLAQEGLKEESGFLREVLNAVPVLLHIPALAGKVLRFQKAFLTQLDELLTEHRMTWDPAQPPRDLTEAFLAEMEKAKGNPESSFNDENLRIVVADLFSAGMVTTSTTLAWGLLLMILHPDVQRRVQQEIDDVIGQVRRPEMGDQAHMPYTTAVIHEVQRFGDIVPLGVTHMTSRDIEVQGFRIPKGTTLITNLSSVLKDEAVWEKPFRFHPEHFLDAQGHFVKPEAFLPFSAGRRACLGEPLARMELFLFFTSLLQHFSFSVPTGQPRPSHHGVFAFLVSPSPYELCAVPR

Cytochrome P450 3A4 = Cytochrome P450 3A4 (Homo sapiens, UniProt P08684); assay: Inhibition of CYP3A4 (unknown origin); format: ADME
Chain of Cytochrome P450 3A4 (P08684 whole entry): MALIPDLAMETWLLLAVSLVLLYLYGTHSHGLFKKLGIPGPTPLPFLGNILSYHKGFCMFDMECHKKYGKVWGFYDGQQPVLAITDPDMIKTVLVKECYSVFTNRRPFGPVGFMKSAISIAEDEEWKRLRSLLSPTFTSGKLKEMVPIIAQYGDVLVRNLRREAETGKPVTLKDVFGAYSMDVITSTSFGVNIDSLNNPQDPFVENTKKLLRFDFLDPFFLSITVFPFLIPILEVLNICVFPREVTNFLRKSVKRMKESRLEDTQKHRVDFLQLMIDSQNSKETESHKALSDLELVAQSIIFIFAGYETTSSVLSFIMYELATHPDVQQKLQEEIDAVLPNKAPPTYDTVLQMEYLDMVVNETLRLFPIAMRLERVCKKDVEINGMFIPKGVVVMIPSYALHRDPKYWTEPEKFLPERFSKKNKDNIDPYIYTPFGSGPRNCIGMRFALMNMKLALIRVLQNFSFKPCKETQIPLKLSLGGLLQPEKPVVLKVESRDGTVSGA

Cytochrome P450 1A2 = target: T2, Cytochrome P450 1A2 (Homo sapiens, UniProt P05177); assay: Inhibition of CYP1A2 (unknown origin); format: ADME
T2 sequence (P05177 whole entry): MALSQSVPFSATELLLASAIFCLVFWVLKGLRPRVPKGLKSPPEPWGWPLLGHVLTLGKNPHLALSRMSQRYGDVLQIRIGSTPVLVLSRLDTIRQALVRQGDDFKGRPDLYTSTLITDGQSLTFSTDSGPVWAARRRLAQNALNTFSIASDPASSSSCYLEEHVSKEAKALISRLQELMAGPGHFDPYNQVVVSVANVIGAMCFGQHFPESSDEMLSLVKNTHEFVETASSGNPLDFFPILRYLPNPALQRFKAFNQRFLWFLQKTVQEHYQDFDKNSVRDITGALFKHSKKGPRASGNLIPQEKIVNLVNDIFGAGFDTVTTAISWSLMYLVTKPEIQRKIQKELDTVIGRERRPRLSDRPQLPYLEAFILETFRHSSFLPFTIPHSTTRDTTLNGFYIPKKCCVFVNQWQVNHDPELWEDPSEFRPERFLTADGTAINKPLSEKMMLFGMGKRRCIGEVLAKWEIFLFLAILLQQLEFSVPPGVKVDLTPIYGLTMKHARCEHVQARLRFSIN

Cytochrome P450 2C9 = Cytochrome P450 2C9 (Homo sapiens, UniProt P11712); assay: Inhibition of CYP2C9 (unknown origin); format: ADME
Chain of Cytochrome P450 2C9 (P11712 whole entry): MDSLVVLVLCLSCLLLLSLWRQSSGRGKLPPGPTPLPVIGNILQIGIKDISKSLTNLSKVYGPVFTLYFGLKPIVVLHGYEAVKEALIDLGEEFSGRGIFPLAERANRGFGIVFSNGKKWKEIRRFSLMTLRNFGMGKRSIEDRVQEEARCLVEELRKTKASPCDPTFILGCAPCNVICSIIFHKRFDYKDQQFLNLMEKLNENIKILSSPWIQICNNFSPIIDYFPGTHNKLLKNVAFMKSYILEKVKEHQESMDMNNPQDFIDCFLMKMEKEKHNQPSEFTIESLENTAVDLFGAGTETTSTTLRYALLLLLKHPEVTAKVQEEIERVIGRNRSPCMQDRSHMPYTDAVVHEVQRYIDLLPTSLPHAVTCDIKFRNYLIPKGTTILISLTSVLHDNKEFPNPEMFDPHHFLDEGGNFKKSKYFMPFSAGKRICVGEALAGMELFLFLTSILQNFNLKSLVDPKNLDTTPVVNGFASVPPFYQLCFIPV

[19] = Intrinsic clearance in human liver microsomes at 100 uM; format: ADME; settings: read-out: CLH
[20] = Half life in rat plasma at 100 uM; format: ADME, cell-free
[21] = Half life in human plasma at 100 uM; format: ADME, cell-free
[22] = target: T1, Solute carrier family 15 member 1; assay: Drug uptake in CHO-PepT1 cells expressing PepT1 (unknown origin) assessed as transporter mediated uptake at 100 uM; format: ADME, cell-based, Cricetulus griseus; settings: chinese hamster, cho-pept1, 100 µM
How it was run: (§3)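 Uptake was measured in CHO-PepT1 cells, which are stably transfected with PepT1, and in CHO-K1 cells as the control. It is expressed as pmol/mg protein/min. […] A PepT1/K1 uptake ratio above 1 was taken to indicate a PepT1 substrate. Values are mean ± SD.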

[23] = Drug uptake in CHOK1 cells at 100 uM; format: ADME, cell-based, Cricetulus griseus; settings: chinese hamster, cho-k1, 100 µM; how it was run: as §3
[24] = Apparent permeability from apical to basolateral side in human Caco2 cells at 100 uM; format: ADME, cell-based; settings: Caco-2
How it was run: as §2, with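 “Papp(b–a)/Papp(a–b). The test concentration was 100 μM, or 25 μM for poorly soluble compounds after further dilution.” for “Papp(b–a)/Papp(a–b).”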

[25] = Apparent permeability from basolateral to apical side in human Caco2 cells at 100 uM; format: ADME, cell-based; settings: Caco-2
How it was run: as §2, with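 “Papp(b–a)/Papp(a–b). The test concentration was 100 μM, or 25 μM for poorly soluble compounds after further dilution.” for “Papp(b–a)/Papp(a–b).”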

Compound	microsomal CLint at 25 µM [1]	half-life at 25 µM [2]	half-life at 25 µM [3]	Drug uptake [4]	Drug uptake [5]	Papp A→B at 25 µM (in vitro [6])	Papp B→A at 25 µM (in vitro [7])	Drug recovery (Plasma [10])	Drug recovery (Plasma [12])	other results
O=C(N[C@@H](Cc1ccccc1)C(=O)NNC(=O)c1ccccc1)OCc1ccccc1	65 µL/min/mg	0.31 h	9.9 h	127 pmol/min/mg	156 pmol/min/mg	11 ×10⁻⁶ cm/s	14 ×10⁻⁶ cm/s	–	–	efflux ratio at 25 µM (in vitro [8]): 1.3; uptake ratio at 25 µM (PepT1): 0.8
N#CNC(=O)[C@H](Cc1ccccc1)NC(=O)OCc1ccccc1	11 µL/min/mg	8.7 h	6.6 h	4 pmol/min/mg	4 pmol/min/mg	52 ×10⁻⁶ cm/s	62 ×10⁻⁶ cm/s	–	–	efflux ratio at 25 µM (in vitro [8]): 1.2; uptake ratio at 25 µM (PepT1): 1
NC(=O)[C@H](Cc1ccccc1)NC(=O)OCc1ccccc1	–	–	–	–	–	–	–	> 65%	> 70%	fraction unbound at 10 µM [9]: 0.19; fraction unbound at 10 µM [11]: 0.18; fraction unbound at 10 µM [13]: 0.17; Vdu (Brain): 6 mL/g; recovery at 10 µM [14]: > 95%; Papp A→B [15]: 31 ×10⁻⁶ cm/s; efflux ratio [16]: 1; microsomal CLint [17]: 21.2 µL/min/mg; microsomal CLint [18]: 22.6 µL/min/mg; CLH (Hepatocyte): 39.4 µL/min/mg; INH (Cytochrome P450 2D6): > 20 µM; INH (Cytochrome P450 3A4): > 20 µM; INH (Cytochrome P450 1A2): > 20 µM; INH (Cytochrome P450 2C9): > 20 µM
O=C(N[C@@H](Cc1ccccc1)c1nnc(-c2ccccc2)o1)OCc1ccccc1	287 µL/min/mg	8.7 h	11.2 h	1082 pmol/min/mg	1128 pmol/min/mg	–	–	–	–	–
NC(=O)[C@H](Cc1ccccc1)NC(=O)[C@@H](N)Cc1ccccc1 (H-Phe-Phe-NH2)	–	–	–	–	–	–	–	22%	1%	microsomal CLint [17]: 103 µL/min/mg; microsomal CLint [18]: 97.3 µL/min/mg
O=C(N[C@@H](Cc1ccccc1)C(=O)NO)OCc1ccccc1	23 µL/min/mg	0.06 h	7.9 h	5 pmol/min/mg	4 pmol/min/mg	60 ×10⁻⁶ cm/s	45 ×10⁻⁶ cm/s	–	–	–
NC(=O)[C@@H]1[C@H](c2ccccc2)CCN1C(=O)[C@@H](N)Cc1ccccc1	–	–	–	–	–	–	–	> 95%	> 95%	Vdu (Brain): 3.4 mL/g; recovery at 10 µM [14]: > 95%
CS(=O)(=O)NC(=O)[C@H](Cc1ccccc1)NC(=O)OCc1ccccc1	–	–	–	–	–	–	–	–	–	microsomal CLint at 100 µM [19]: 17 µL/min/mg; half-life at 100 µM [20]: 6.9 h; half-life at 100 µM [21]: 26.7 h; Drug uptake [22]: 90 pmol/min/mg; Drug uptake [23]: 77 pmol/min/mg; Papp A→B at 100 µM [24]: 6 ×10⁻⁶ cm/s; Papp B→A at 100 µM [25]: 3 ×10⁻⁶ cm/s
